How the values were obtained:
Homo sapiens [1] = assay: Total drug excretion in human at 100 mg, po up to 4 hrs by liquid scintillation counting analysis; assay type: ADME, organism-based; conditions: in vivo
In short: (§1)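 Mass balance after single oral 100 mg [14C] dose to healthy males: cumulative urinary plus fecal radioactivity (LSC; feces combusted first) as % of dose per subject, urine and feces collected in timed intervals to 120 h.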

Homo sapiens [2] = assay: Total drug excretion in human at 100 mg, po up to 120 hrs by liquid scintillation counting analysis; assay type: ADME, organism-based; conditions: in vivo; in short: as §1
[3] = Drug excretion in human feces at 100 mg, po up to 72 hrs by liquid scintillation counting analysis; assay type: ADME, organism-based; conditions: in vivo
In short: (§2)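 Feces pooled into 24-h collections to 120 h after oral 100 mg [14C] dose, frozen -80°C, homogenised in water. Triplicate weighed aliquots combusted in sample oxidizer, counted by LSC 5 min. Excreted amount = concentration × sample weight, expressed as % of dosed radioactivity and summed cumulatively per subject.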

[4] = Drug excretion in monkey urine at 60 mg/kg, po; assay type: ADME, organism-based, Macaca mulatta; parameters: dose 60 mg/kg, route oral; conditions: rhesus monkey, read-out: Drug excretion
Homo sapiens [5] = assay: Half life in human assessed as radioactivity at 100 mg, po by liquid scintillation counting analysis; assay type: ADME, organism-based; conditions: in vivo
In short: (§3)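 Healthy males given single oral [14C] milnacipran hydrochloride (100 μCi; 1 μCi/mg) after breakfast. Blood drawn into chilled K3EDTA tubes pre-dose to 120 h, plasma spun ≥2,500 g 10 min 4°C and frozen -80°C. Radioactivity counted by LSC for 5 min, converted to ng equivalent/mL via specific activity. Parameters by non-compartmental analysis; subjects without emesis.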

Homo sapiens [6] = assay: Cmax in human assessed as radioactivity at 100 mg, po by liquid scintillation counting analysis; assay type: ADME, organism-based; parameters: dose 100 mg, route oral; conditions: in vivo; in short: as §3
[7] = Drug excretion in human urine at 100 mg, po up to 12 hrs by liquid scintillation counting analysis; assay type: ADME, organism-based; conditions: in vivo
In short: (§4)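 Urine pooled at 0-4, 4-8, 8-12, 12-24 h, then daily intervals to 120 h after single oral 100 mg [14C] milnacipran hydrochloride; frozen -80°C and counted by LSC. Excreted amount = concentration × volume, given as % of dosed radioactivity, summed cumulatively per subject.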

[8] = Drug excretion in human urine at 100 mg, po up to 96 hrs by liquid scintillation counting analysis; assay type: ADME, organism-based; conditions: in vivo; in short: as §4
Homo sapiens [9] = assay: Total drug excretion in human at 100 mg, po up to 72 hrs by liquid scintillation counting analysis; assay type: ADME, organism-based; conditions: in vivo; in short: as §1
[10] = Drug excretion in human urine at 100 mg, po up to 4 hrs by liquid scintillation counting analysis; assay type: ADME, organism-based; conditions: in vivo; in short: as §4
Homo sapiens [11] = assay: Total drug excretion in human at 100 mg, po up to 12 hrs by liquid scintillation counting analysis; assay type: ADME, organism-based; conditions: in vivo; in short: as §1
[12] = Drug excretion in human feces at 100 mg, po up to 24 hrs by liquid scintillation counting analysis; assay type: ADME, organism-based; conditions: in vivo; in short: as §2
[13] = Drug excretion in rat urine at 100 mg/kg, po; assay type: ADME, organism-based; parameters: dose 100 mg/kg, route oral; conditions: read-out: Drug excretion
[14] = Drug excretion in human urine at 100 mg, po up to 8 hrs by liquid scintillation counting analysis; assay type: ADME, organism-based; conditions: in vivo; in short: as §4
Homo sapiens [15] = assay: AUC (0 to t) in human assessed as radioactivity at 100 mg, po by liquid scintillation counting analysis; assay type: ADME, organism-based, Plasma; conditions: in vivo; in short: as §3
[16] = Drug excretion in human feces at 100 mg, po up to 120 hrs by liquid scintillation counting analysis; assay type: ADME, organism-based; conditions: in vivo; in short: as §2
[17] = Drug excretion in human urine at 100 mg, po up to 144 hrs by liquid scintillation counting analysis; assay type: ADME, organism-based; conditions: in vivo
[18] = Drug excretion in human feces at 100 mg, po up to 144 hrs by liquid scintillation counting analysis; assay type: ADME, organism-based; conditions: in vivo
Homo sapiens [19] = assay: Tmax in human assessed as radioactivity at 100 mg, po by liquid scintillation counting analysis; assay type: ADME, organism-based; conditions: in vivo; in short: as §3
Homo sapiens [20] = assay: Total drug excretion in human at 100 mg, po up to 96 hrs by liquid scintillation counting analysis; assay type: ADME, organism-based; conditions: in vivo; in short: as §1
Homo sapiens [21] = assay: Total drug excretion in human at 100 mg, po up to 48 hrs by liquid scintillation counting analysis; assay type: ADME, organism-based; conditions: in vivo; in short: as §1
[22] = Drug excretion in human feces at 100 mg, po up to 48 hrs by liquid scintillation counting analysis; assay type: ADME, organism-based; conditions: in vivo; in short: as §2
Plasma = assay: Drug recovery in human plasma at 100 mg, po by HPLC analysis; assay type: ADME, organism-based; conditions: in vivo
In short: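 Pooled plasma extracted for metabolite profiling; recovery of radioactivity through sample processing and through Phenyl-Hexyl HPLC column (0.5-min fractions counted by LSC) expressed as % of plasma or sample radioactivity.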

Homo sapiens [23] = assay: Total drug excretion in human at 100 mg, po up to 144 hrs by liquid scintillation counting analysis; assay type: ADME, organism-based; conditions: in vivo
Homo sapiens [24] = assay: AUC (0 to infinity) in human assessed as radioactivity at 100 mg, po by liquid scintillation counting analysis; assay type: ADME, organism-based, Plasma; parameters: dose 100 mg, route oral, time infinity; conditions: in vivo; in short: as §3
[25] = Drug excretion in human urine at 100 mg, po up to 120 hrs by liquid scintillation counting analysis; assay type: ADME, organism-based; conditions: in vivo; in short: as §4
[26] = Drug excretion in human feces at 100 mg, po up to 96 hrs by liquid scintillation counting analysis; assay type: ADME, organism-based; conditions: in vivo; in short: as §2
[27] = Drug excretion in human urine at 100 mg, po up to 72 hrs by liquid scintillation counting analysis; assay type: ADME, organism-based; conditions: in vivo; in short: as §4
[28] = Drug excretion in human urine at 100 mg, po up to 48 hrs by liquid scintillation counting analysis; assay type: ADME, organism-based; conditions: in vivo; in short: as §4
Homo sapiens [29] = assay: Total drug excretion in human at 100 mg, po up to 8 hrs by liquid scintillation counting analysis; assay type: ADME, organism-based; conditions: in vivo; in short: as §1
[30] = Drug excretion in mouse urine at 100 mg/kg, po; assay type: ADME, organism-based; parameters: dose 100 mg/kg, route oral; conditions: read-out: Drug excretion
[31] = Drug excretion in human urine at 100 mg, po up to 24 hrs by liquid scintillation counting analysis; assay type: ADME, organism-based; conditions: in vivo; in short: as §4
Homo sapiens [32] = assay: Total drug excretion in human at 100 mg, po up to 24 hrs by liquid scintillation counting analysis; assay type: ADME, organism-based; conditions: in vivo; in short: as §1

Structure (SMILES): CCN(CC)[14C](=O)C1(c2ccccc2)CC1CN.Cl (stereo not drawn)
- Drug excretion (Homo sapiens [1]): 24.8%
- Drug excretion (Homo sapiens [2]): 96.8%
- Drug excretion [3]: 3.27%
- dose excreted [4]: 40%
- t1/2 (Homo sapiens [5]): 7.7 h
- Cmax (Homo sapiens [6]): 679 ng.Eq/ml
- Drug excretion [7]: 60.8%
- Drug excretion [8]: 92.8%
- Drug excretion (Homo sapiens [9]): 95.4%
- Drug excretion [10]: 24.8%
- Drug excretion (Homo sapiens [11]): 60.8%
- Drug excretion [12]: 0.407%
- dose excreted [13]: 63%
- Drug excretion [14]: 48.5%
- AUCt (Homo sapiens [15]): 6446.3 ng.Eq.hr/ml
- Drug excretion [16]: 3.65%
- Drug excretion [17]: 93.3%
- Drug excretion [18]: 3.65%
- Tmax (Homo sapiens [19]): 4.3 h
- Drug excretion (Homo sapiens [20]): 96.5%
- Drug excretion (Homo sapiens [21]): 92.2%
- Drug excretion [22]: 2.83%
- Drug recovery (Plasma): 99.1%
- Drug excretion (Homo sapiens [23]): 96.9%
- AUC (Homo sapiens [24]): 7325.3 ng.Eq.hr/ml
- Drug excretion [25]: 93.1%
- Drug excretion [26]: 3.62%
- Drug excretion [27]: 92.1%
- Drug excretion [28]: 89.3%
- Drug excretion (Homo sapiens [29]): 48.5%
- dose excreted [30]: 63%
- Drug excretion [31]: 79.4%
- Drug excretion (Homo sapiens [32]): 79.6%

From ChEMBL document CHEMBL3526138, “Excretion and metabolism of milnacipran in humans after oral administration of milnacipran hydrochloride” (Drug Metab Dispos, 2012)
